In brackets after ≈: the same amount, converted by molar mass. Activity calls are given as the source filed them. The calls are words filed in the database; no cut-off is given here.
Assays:
[1] = system: Staphylococcus aureus; experiment: Antibacterial activity against methicillin-resistant Staphylococcus aureus ATCC 33591 assessed as change in bacterial burden at 20 mg/liter after 4 hrs; format: functional
Summary of the method: (§1)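 In vitro kinetic model: spinner flask with 0.45-μm filter and prefilter, stirred, M-H broth at 37°C, starting inoculum approx. 5 × 10⁵ CFU/ml. Single initial drug dose of 1.0 to 40 mg/liter, with flow set to give a half-life of approx. 8 h. Viable counts at 0, 2, 4, 6, 8, 12 and 24 h. Duplicate runs per strain and concentration.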

[2] = system: Staphylococcus aureus; experiment: Antibacterial activity against methicillin-resistant Staphylococcus aureus ATCC 33591 after 18 to 24 hrs by macrodilution technique; format: functional
Summary of the method: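 Broth macrodilution per CLSI, run in triplicate on separate occasions. Twofold serial drug dilutions in broth, inoculum approx. 5 × 10⁵ CFU/ml, 37°C for 18 to 24 h. MIC taken as the lowest concentration with no visible growth.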

[3] = system: Staphylococcus aureus; experiment: Antibacterial activity against methicillin-susceptible Staphylococcus aureus ATCC 13709 assessed as bacterial killing at 0.5 to 50 times MIC after 24 hrs in presence of 50% human serum; format: functional, organism-based
[4] = system: Staphylococcus aureus; experiment: Antibacterial activity against methicillin-resistant Staphylococcus aureus ATCC 33591 assessed as change in bacterial burden at 40 mg/liter after 4 hrs; format: functional; summary of the method: as §1
[5] = system: Staphylococcus aureus; experiment: Antibacterial activity against methicillin-resistant Staphylococcus aureus ATCC 33591 assessed as change in bacterial burden at 2.5 mg/liter after 8 hrs; format: functional; summary of the method: as §1
[6] = system: Staphylococcus aureus; experiment: Antibacterial activity against methicillin-susceptible Staphylococcus aureus ATCC 13709 assessed as change in bacterial burden at 40 mg/liter after 6 hrs; format: functional
[7] = system: Staphylococcus aureus; experiment: Antibacterial activity against methicillin-resistant Staphylococcus aureus ATCC 33591 assessed as change in bacterial burden at 10 mg/liter after 6 hrs; format: functional; summary of the method: as §1
[8] = system: Staphylococcus aureus; experiment: Antibacterial activity against methicillin-resistant Staphylococcus aureus ATCC 33591 assessed as bacterial regrowth at 0.5 times MIC after 24 hrs in presence of human albumin; format: functional, organism-based
Summary of the method: (§2)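 Static time-kill in M-H broth, in M-H broth with 40 g/liter fatty-acid-free purified human albumin, or in M-H broth with inactivated 50% human serum. Inoculum approx. 5 × 10⁵ CFU/ml, drug at 0.5, 1, 2.5, 5, 10, 25 and 50× MIC, 37°C. Samples at 0, 3, 6, 12 and 24 h plated on blood agar, counted after 24 h. Detection limit 5 × 10¹ CFU/ml. Run in duplicate.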

[9] = system: Staphylococcus aureus; experiment: Antibacterial activity against methicillin-susceptible Staphylococcus aureus ATCC 13709 assessed as change in bacterial burden at 40 mg/liter after 12 hrs; format: functional; summary of the method: as §1
[10] = system: Staphylococcus aureus; experiment: Antibacterial activity against methicillin-resistant Staphylococcus aureus ATCC 33591 assessed as change in bacterial burden at 1 mg/liter after 2 hrs; format: functional; summary of the method: as §1
[11] = system: Staphylococcus aureus; experiment: Antibacterial activity against methicillin-resistant Staphylococcus aureus ATCC 33591 assessed as bacterial killing at 10 times MIC after 6 hrs in MH-broth; format: functional, organism-based
Summary of the method: (§3)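 Strain diluted in M-H broth to approx. 10⁵ CFU/ml and grown 6 h into log phase, then split. Broth tubes got drug at 10× MIC directly. PBS tubes were transferred to PBS and held 3 h more, then dosed at 10× MIC. Growth controls were run in each medium. Viable counts at 0, 3, 6, 9, 12 and 24 h. Run in duplicate.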

[12] = system: Staphylococcus aureus; experiment: Antibacterial activity against methicillin-susceptible Staphylococcus aureus ATCC 13709 assessed as change in bacterial burden at 5 mg/liter after 12 hrs; format: functional
[13] = system: Staphylococcus aureus; experiment: Antibacterial activity against methicillin-resistant Staphylococcus aureus ATCC 33591 assessed as change in bacterial burden at 20 mg/liter after 8 hrs; format: functional; summary of the method: as §1
[14] = system: Staphylococcus aureus; experiment: Antibacterial activity against methicillin-susceptible Staphylococcus aureus ATCC 13709 assessed as change in bacterial burden at 1 mg/liter after 6 hrs; format: functional
[15] = system: Staphylococcus aureus; experiment: Antibacterial activity against methicillin-susceptible Staphylococcus aureus ATCC 13709 assessed as change in bacterial burden at 2.5 mg/liter after 24 hrs; format: functional; summary of the method: as §1
[16] = system: Staphylococcus aureus; experiment: Antibacterial activity against methicillin-resistant Staphylococcus aureus ATCC 33591 assessed as bacterial killing at 50 times MIC after 24 hrs; format: functional, organism-based; summary of the method: as §2
[17] = system: Staphylococcus aureus; experiment: Antibacterial activity against methicillin-susceptible Staphylococcus aureus ATCC 13709 in MH-broth; format: functional, organism-based
[18] = Cmax in human at 10 mg/kg once daily; format: ADME, organism-based; design: dose 10 mg/kg; details: in vivo
[19] = Cmax in human serum at 7.5 mg/kg; format: ADME, organism-based; design: dose 7.5 mg/kg
[20] = system: Staphylococcus aureus; experiment: Antibacterial activity against methicillin-resistant Staphylococcus aureus ATCC 33591 assessed as bacterial killing at 10 times MIC after 24 hrs in PBS-nutrient depleted medium; format: functional, organism-based; summary of the method: as §3
[21] = Half life in in vitro kinetic model containing Mueller-Hinton broth and bacteria; format: physicochemical; details: in vitro kinetic model with bacteria
Summary of the method: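 Drug levels in kinetic-model samples measured by agar-well diffusion bioassay with Bacillus stearothermophilus ATCC 3032: 24 h prediffusion at 22°C, then overnight at 55°C; samples and standards in triplicate; detection limit 1 mg/liter.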

[22] = system: Staphylococcus aureus; experiment: Antibacterial activity against methicillin-resistant Staphylococcus aureus ATCC 33591 assessed as change in bacterial burden at 5 mg/liter after 4 hrs; format: functional; summary of the method: as §1
[23] = system: Staphylococcus aureus; experiment: Antibacterial activity against methicillin-susceptible Staphylococcus aureus ATCC 13709 assessed as bacterial regrowth at 40 mg/liter Cmax; format: functional, organism-based
[24] = system: Staphylococcus aureus; experiment: Antibacterial activity against methicillin-resistant Staphylococcus aureus ATCC 33591 assessed as change in bacterial burden at 5 mg/liter after 2 hrs; format: functional; summary of the method: as §1
[25] = system: Staphylococcus aureus; experiment: Antibacterial activity against methicillin-susceptible Staphylococcus aureus ATCC 13709 assessed as change in bacterial burden at 20 mg/liter after 6 hrs; format: functional; summary of the method: as §1
[26] = system: Staphylococcus aureus; experiment: Antibacterial activity against methicillin-susceptible Staphylococcus aureus ATCC 13709 assessed as change in bacterial burden at 2.5 mg/liter after 4 hrs; format: functional
[27] = Half life in human serum at 7.5 mg/kg; format: ADME, organism-based; design: dose 7.5 mg/kg
[28] = system: Staphylococcus aureus; experiment: Antibacterial activity against methicillin-susceptible Staphylococcus aureus ATCC 13709 assessed as bacterial killing at 50 times MIC after 24 hrs in presence of human albumin; format: functional, organism-based
[29] = system: Staphylococcus aureus; experiment: Antibacterial activity against methicillin-susceptible Staphylococcus aureus ATCC 13709 assessed as change in bacterial burden at 10 mg/liter after 6 hrs; format: functional; summary of the method: as §1
[30] = Ratio of AUC in in vitro kinetic model containing Mueller-Hinton broth and methicillin-susceptible Staphylococcus aureus ATCC 13709 to MIC for methicillin-susceptible Staphylococcus aureus ATCC 13709 in bacterial regrowth stage; format: functional
[31] = system: Staphylococcus aureus; experiment: Antibacterial activity against methicillin-resistant Staphylococcus aureus ATCC 33591 assessed as bacterial regrowth at 1 times MIC after 24 hrs in presence of human albumin; format: functional, organism-based; summary of the method: as §2
[32] = system: Staphylococcus aureus; experiment: Antibacterial activity against methicillin-susceptible Staphylococcus aureus ATCC 13709 assessed as change in bacterial burden at 1 mg/liter after 2 hrs; format: functional
[33] = system: Staphylococcus aureus; experiment: Antibacterial activity against methicillin-susceptible Staphylococcus aureus ATCC 13709 assessed as change in bacterial burden at 40 mg/liter after 2 hrs; format: functional; summary of the method: as §1
[34] = system: Staphylococcus aureus; experiment: Antibacterial activity against methicillin-susceptible Staphylococcus aureus ATCC 13709 assessed as change in bacterial burden at 5 mg/liter after 6 hrs; format: functional
[35] = system: Staphylococcus aureus; experiment: Antibacterial activity against methicillin-resistant Staphylococcus aureus ATCC 33591 assessed as change in bacterial burden at 5 mg/liter after 12 hrs; format: functional; summary of the method: as §1

CCCCCCCCCCNCCN[C@@]1(C)C[C@H](O[C@H]2[C@H](Oc3c4cc5cc3Oc3ccc(cc3Cl)[C@@H](O)[C@@H](NC(=O)[C@@H](CC(C)C)NC)C(=O)N[C@@H](CC(N)=O)C(=O)N[C@H]5C(=O)N[C@H]3C(=O)N[C@H](C(=O)N[C@H](C(=O)O)c5cc(O)c(CNCP(=O)(O)O)c(O)c5-c5cc3ccc5O)[C@H](O)c3ccc(c(Cl)c3)O4)O[C@H](CO)[C@@H](O)[C@@H]2O)O[C@@H](C)[C@H]1O [TELAVANCIN]
deltalog10CFU/ml [1]: -2.1
MIC [2]: 1 µg/mL (≈ 0.57 µM)
Activity [3]: Active
deltalog10CFU/ml [4]: -2.7
deltalog10CFU/ml [5]: -3.2
deltalog10CFU/ml [6]: -4.7
deltalog10CFU/ml [7]: -3
Activity [8]: Active
deltalog10CFU/ml [9]: -4.7
deltalog10CFU/ml [10]: -1
Activity [11]: Active
deltalog10CFU/ml [12]: -4.7
deltalog10CFU/ml [13]: -3.5
deltalog10CFU/ml [14]: -2
deltalog10CFU/ml [15]: -2.9
Activity [16]: Active
Activity [17]: Dose-dependent effect
Cmax [18]: 5200 ng/mL
Cmax [19]: 60000 ng/mL
Activity [20]: Active
half-life [21]: 8 h
deltalog10CFU/ml [22]: -2.1
Activity [23]: Active
deltalog10CFU/ml [24]: -0.9
deltalog10CFU/ml [25]: -3.9
deltalog10CFU/ml [26]: -1.6
half-life [27]: 7 h
Activity [28]: Active
deltalog10CFU/ml [29]: -3.3
Activity [30]: inactive
Activity [31]: Active
deltalog10CFU/ml [32]: -0.8
deltalog10CFU/ml [33]: -1.9
deltalog10CFU/ml [34]: -3.4
deltalog10CFU/ml [35]: -4.2
